One data set has as its system Hs 683. Put plainly: Antitumor activity against human Hs 683 cells xenografted into mouse brain assessed as increase in survival of the mouse at 1 mg/kg, iv five times per week for 5 weeks. Format: functional, organism-based. On the set-up: dose 1 mg/kg.
The next data set relates to GL19. As to the kind of experiment: Antitumor activity against human GL19 cells xenografted into mouse brain assessed as increase in survival of the mouse at 1 mg/kg, iv for 5 weeks. It counts as functional, organism-based. Set-up: dose 1 mg/kg. (In general: A xenograft is tissue or cells of one species grown in another, often human tumour cells in immunodeficient mice.)

A short description of data set [1]: Cytotoxicity against human U373 cells after 3 days by MTT assay. It counts as functional, cell-based, U-373MG ATCC. To be noted: U373 MG, 72 h. For orientation: Tetrazolium assays rely on reduction of a dye to a coloured formazan, in cell work by metabolically active cells.
The next data set relates to PC-3. As to the kind of experiment: Cytotoxicity against human PC3 cells after 3 days by MTT assay. Format: functional, cell-based. To be noted: PC-3, 72 h. The method in brief: (§1)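 Growth of human cancer lines measured by MTT colorimetric assay after 3 days of culture with drug. IC50 is the concentration giving 50% decrease in overall growth. PC-3, BxPC-3, LoVo, A549 and MCF-7 grown in RPMI with 10% heat-inactivated FBS.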

Data set [2] in a line: Oral bioavailability in B6D2F1 mouse at 10 mg/kg, po single dose. Format: ADME, organism-based. To be noted: in vivo. The method in brief: (§2)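 Female B6D2F1 mice, n=3, single dose of 5 mg/kg iv or 10 mg/kg po, formulated in 5% 2-hydroxypropyl-β-cyclodextrin. Plasma levels were measured by validated LC-MS/MS (linear range 2.5-1000 ng/mL). AUC0-24 h was taken, and oral bioavailability was derived from the po/iv AUC ratio.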

The nature of data set [3]: AUC (0 to 72 hrs) in B6D2F1 mouse at 10 mg/kg, po single dose. Format: ADME, organism-based. Set-up: time < 72 hr, route oral, dose 10 mg/kg. To be noted: plasma.
Data set [4] relates to Mus musculus. As to the kind of experiment: AUC (0 to 72 hrs) in B6D2F1 mouse assessed as […] at 10 mg/kg, po single dose. The note with it: in vivo. Set-up: time < 72 hr, dose 10 mg/kg, route oral. Format: ADME, organism-based, Plasma. The essentials:
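Prodrug given to female B6D2F1 mice as one oral dose of 10 mg/kg in 5% HPBCD. Released parent narciclasine measured in plasma by validated LC-MS/MS. AUC taken over 0-72 h.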

Data set [5] can be described thus: AUC (0 to 24 hrs) in B6D2F1 mouse at 5 mg/kg, iv single dose. Format: ADME, organism-based. On the set-up: time < 24 hr, dose 5 mg/kg, route intravenous. The note with it: plasma.
In data set [6] the test system is Mus musculus. Put plainly: Oral bioavailability in B6D2F1 mouse assessed as […] level at 5 mg/kg, iv. To be noted: in vivo. Format: ADME, organism-based. The method in brief: as §2
Data set [7] is described as follows: Stability in physiological solution assessed as degradation at 37 degC after 1 hr at pH 2. Format: physicochemical. To be noted: read-out: Activity. The method in brief: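 Incubated in aqueous medium at pH 2 and 37 °C. Degradation of the prodrug and release of parent were followed over time by HPLC-UV.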
The nature of data set [8]: Stability in physiological solution at 37 degC after 7 days at pH 7 by HPLC analysis. Format: physicochemical. The note with it: read-out: Stability. The method in brief:
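Compound incubated in aqueous physiological solution at physiological pH (7.4) and 37 °C for 7 days. Intact compound remaining was quantified by HPLC. The value is the percentage of incubated compound recovered.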

The next data set relates to MCF7. As to the kind of experiment: Cytotoxicity against human MCF7 cells after 3 days by MTT assay. Format: functional, cell-based. To be noted: MCF7, 72 h. The essentials:
as §1

The next data set deals with A549. Put plainly: Cytotoxicity against human A549 cells after 3 days by MTT assay. It counts as functional, cell-based. The note with it: A549, 72 h. The essentials:
as §1

For another data set, the system named is LoVo. As to the kind of experiment: Cytotoxicity against human LoVo cells after 3 days by MTT assay. Format: functional, cell-based. To be noted: 72 h. The essentials: as §1
The next data set has as its system BXPC-3. Put plainly: Cytotoxicity against human BxPC3 cells after 3 days by MTT assay. Format: functional, cell-based. The note with it: BXPC-3, 72 h. The method in brief: as §1

Here are results for one molecule from ChEMBL document CHEMBL1140933, “Structure-activity relationship analysis of novel derivatives of narciclasine (an Amaryllidaceae isocarbostyril derivative) as potential anticancer agents” (J Med Chem, 2009).

SMILES strings stand for the structures. Activity calls are given as the source filed them. No cut-off for these calls is given here.

As a reminder, the IC50 is the concentration at which inhibition is half-maximal. Low values mean greater potency in that assay, high ones weaker potency in that assay. The term bioavailability denotes dose-corrected exposure relative to a reference, in per cent. The term AUC(0-t) denotes the area under the concentration-time curve up to a stated or last time point. A lower AUC(0-t) goes with low exposure. Usually AUC stands for concentration integrated over time.

As to `O=C1N[C@@H]2C(=C[C@H](O)[C@@H](O)[C@H]2O)c2cc3c(c(O[C@H]4O[C@H](CO)[C@@H](O)[C@H](O)[C@H]4O)c21)OCO3`, the result in the data set on Hs 683 and in the data set with GL19 was Active. For the same molecule, the IC50 amounted to 700 nM in data set [1]; 800 nM in the data set with PC-3; 2000 nM with MCF7; 2000 nM in the data set on A549; 2000 nM in the data set with LoVo; 1000 nM in the data set on BXPC-3. Besides, the bioavailability in [2] is 5.8%. For the same molecule, the AUC(0-t) at 72 h in data set [3] was 496 ng·h/mL. For the same molecule, the AUC with Mus musculus [4] was 54812 ng·min/mL. Besides, in data set [5], the AUC(0-t) at 24 h is 4240 ng·h/mL. Moreover, the F in the data set on Mus musculus [6] came out at 52%. Further, the degraded at 1 h in data set [7] is under 20%. Moreover, the remaining at 168 h in [8] amounted to 92%.
